Assay [1] in a line: S. cerevisiae growth inhibition in permissive medium (OD615), pilot counter-assay for S. cerevisiae lifespan shortening project, permissive growth control (AID 705;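 active = growth inhibition above 25% in both replicates, a cutoff set 3 SD above the mean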). The note with it: OD615, 24 h, at 10 µM, hits give high values. Put shortly: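 System: Engineered DeaD yeast | Buffer or medium: SC raffinose/galactose permissive medium | Incubation: Cells pre-grown 4 h, then 24 h compound exposure, 30 °C humidified | Measured by: Absorbance (optical density) at 615 nm | Read-out: Reduction in yeast growth (OD615)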

Assay [2] in a line: S. cerevisiae growth inhibition in restrictive medium, OD615, pilot screen, restrictive growth control, yeast lifespan reduction project (AID 706;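 active = growth inhibition above a set limit, 3 SD over mean compound inhibition, in both replicates, cut at about 43% in these data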;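 also: modified DeaD lifespan yeast strain shifted to restrictive glucose medium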). The note with it: OD615, 48 h, at 10 µM, hits give high values. The essentials: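 Material: modified S. cerevisiae; Medium: glucose-based CSMM-D restrictive medium; Compound dosing: one concentration, 10 µM final, 0.25% DMSO; Incubation: 48 h compound exposure at 30 °C; Measured by: OD615.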

The nature of assay [3]: doxorubicin toxicity protection in MRP-1 cells – H69AR cells, CellTiter-Glo, duplicate, MRP-1 activator project, pilot screen (AID 807;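 active = viability increase at or above a cutoff of the median across tested compounds plus 3 SD, cut at about 8.5% in these data, passing the limit was not always enough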;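 also: compound pretreatment 18-22 h then 72 h combined with doxorubicin; 0% = doxorubicin alone and 100% = vehicle without doxorubicin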). The note with it: H69AR viability with doxorubicin, CellTiter-Glo luminescence; at 10 µM; hits give high values.
Assay [4] in a line: viability of HCT116 without oncogenic beta-catenin – human colon tumor cells, pilot screen (AID 823;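 active = cell viability at or below a set limit in both duplicate runs, the limit being the all-compound median minus 4 SD, cut at about 23% in these data, passing the limit was not always enough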;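 also: 0% = wells killed by 20 µM Hyamine and 100% = untreated DMSO cell wells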). The note with it: HCT116 beta-catenin knockout viability, CellTiter-Glo, 60 h; at 10 µM; hits give low values.
Assay [5] in a line: viability of PTEN-null HCT116 cells – cell-based, HCT116 clonal line, CellTiter-Glo, pilot screen (AID 824).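 Also: 0% = 20 µM Hyamine control and 100% = vehicle cell control.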 The note with it: HCT116 PTEN-deleted viability, 60 h, at 10 µM, hits give low values.
Assay [6] is described as follows: RAM pathway blockade in budding yeast – dse1pr::URA3 reporter, 5-FOA selection, pilot screen (AID 869;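 active = inhibition over a set limit, the all-compound mean plus 3 SD, in both replicate runs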;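 also: 0% = DMSO wells with no growth and 100% = 10 µM 1-NA-PP1 with full growth; RAM network block rescues cells from 5-FOA so hits raise OD615 growth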). The note with it: S. cerevisiae dse1pr::URA3 5-FOA growth, OD615, 2 d; at 10 µM; hits give high values; strain carries analog-sensitive mutant Cbk1 kinase.
The nature of assay [7]: RAM signaling pathway blockade in yeast – S. cerevisiae, Pdr1DBD-CYC8 efflux-inhibited sensitized strain, primary screen (AID 1298;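 active = RAM network inhibition above 8.4% in each of two replicates, 3 SD over the compound average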;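 also: 0% = DMSO untreated cells without growth and 100% = 10 µM 1-NA-PP1 full growth; higher means more yeast growth rescued from 5-FOA killing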). The note with it: S. cerevisiae cbk1-as DSE1-URA3 strain, 5-FOA growth OD615, 2 d; at 50 µM; hits give high values.

Unmarked numbers belong to inactive results. Results filed as inconclusive are left out. Activity calls are given as the source filed them.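 The calls were made as follows, unless noted: active = viability at or below 27.92% in each of two runs, the all-compound median minus 4 SD; inconclusive = no clear call, values can overlap the other calls; inactive = the rest.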

Consider `CCCc1nc(SCC(=O)Nc2cc(C)on2)c2c(=O)n(C)c(=O)n(C)c2n1`, for which the growth inhibition is 4.81% in assay [1] and 4.73% in assay [2]. In addition, the viability increase in assay [3] was -1.05%. Besides, the viability was 97.1% in assay [4] and 93% in assay [5]. Moreover, in assay [6], the inhibition was 3.88%. Further, the RAM network inhibition in assay [7] is 4.78%.
With `Cc1ccc(C2/C(=C(/O)c3ccccc3)C(=O)C(=O)N2CCN2CCOCC2)o1` (stereo not drawn), the growth inhibition in assay [1] is 8.83%; in assay [2] it was 8.54%. The viability increase in assay [3] is -1.8%. The viability in assay [4] was 104%; in assay [5], 96.7%. The inhibition in assay [6] was 0.095%. The RAM network inhibition in assay [7] is -0.05%.
For the compound `Cc1ccc(S(=O)(=O)NCC(=O)N2CCC(C)CC2)cc1`, the growth inhibition in assay [1] was -17.5%; in assay [2], -28.3%. Besides, in assay [3], the viability increase was 0.72%. Besides, the values for the viability in assay [4] and in assay [5] were 104% and 107%, respectively. The inhibition in assay [6] was 0.475%. Further, the RAM network inhibition in assay [7] was 4.08%.
Consider `CCOC(=O)Cn1c(=O)oc2cc(S(=O)(=O)N(C)Cc3ccco3)ccc21`, for which the growth inhibition is -13.2% in assay [1] and -14% in assay [2]. For the same compound, the viability increase in assay [3] is -4.08%. Besides, the values for the viability in assay [4] and in assay [5] were 99.9% and 94.1%, respectively. In addition, in assay [6], the inhibition was 3.37%. Further, the RAM network inhibition in assay [7] was 4.56%.
As to `COc1ccc(C(=O)OCCN2C(=O)c3ccccc3C2=O)cc1`, the growth inhibition in assay [1] is -3.96%; in assay [2], -5.23%. The viability increase in assay [3] was -0.3%. Also, the values for the viability in assay [4] and in assay [5] were 100% and 93.7%, respectively. Moreover, in assay [6], the inhibition is 0.645%. The RAM network inhibition in assay [7] was 7.05%.
Regarding `NC(=O)CSc1ncc(-c2ccccc2)[nH]1`, the growth inhibition is -4.49% in assay [1] and -3.75% in assay [2]. Further, the viability increase in assay [3] was -3.58%. The viability was 101% in assay [4] and 93.7% in assay [5]. The inhibition in assay [6] is 0.715%. For the same compound, the RAM network inhibition in assay [7] is 4.43%.
Regarding `O=C(Nc1nnc(-c2ccc(Cl)s2)o1)C1CCCCC1`, the figures for the growth inhibition in assay [1] and in assay [2] were -14.7% and -4.65%, respectively. Besides, the viability increase in assay [3] is -4.45%. The results for the viability in assay [4] and in assay [5] were 68.4% and 63.2%, respectively. Further, in assay [6], the inhibition was 3.44%. Moreover, the RAM network inhibition in assay [7] is 3.62%.
`COC(=O)C1C(C(C)C)N(c2ccccc2)OC1(C)O` (stereo not drawn): the growth inhibition was -11.8% in assay [1] and -7.98% in assay [2]. Besides, the viability increase in assay [3] was -4.25%. For the same compound, the viability in assay [4] was 103%; in assay [5], 96.9%. For the same compound, the inhibition in assay [6] was 0.93%. In assay [7], the RAM network inhibition is 1.66%.
As for `CCOC1=NC(C(=O)O)c2ccccc2/C(=C(/C)Cl)N1` (stereo not drawn), the growth inhibition in assay [1] was -4.61%; in assay [2], -27.8%. Also, the viability increase in assay [3] was 0.7%. Further, the viability in assay [4] is 101%; in assay [5] it was 96.8%. Besides, the inhibition in assay [6] was 0.25%. The RAM network inhibition in assay [7] is 2.78%.
As for `Cc1ccc(S(=O)(=O)Cc2ccc(C(=O)N3CCCC3)o2)cc1`, the growth inhibition in assay [1] was -4.83%; in assay [2], -13.4%. Further, the viability increase in assay [3] was -1.75%. In addition, the viability is 99.2% in assay [4] and 108% in assay [5]. The inhibition in assay [6] is 1.19%. In assay [7], the RAM network inhibition was 4.1%.
As for `Cc1cc(OCC(=O)C(C)(C)C)c2c(C)c(C)c(=O)oc2c1`, the growth inhibition was -18.8% in assay [1] and -20.7% in assay [2]. Further, the viability increase in assay [3] is -6.01%. The results for the viability in assay [4] and in assay [5] were 79.9% and 73.8%, respectively. The inhibition in assay [6] was 0.31%. Moreover, the RAM network inhibition in assay [7] is 6.85%.
`CC1CC(C)CN(C(=O)c2cn(C)c3ccc(S(=O)(=O)N(C)C)cc3c2=O)C1` (stereo not drawn): the growth inhibition in assay [1] was -4.13%; in assay [2] it was 14.5%. Moreover, the viability increase in assay [3] is -0.59%. The viability in assay [4] was 114%; in assay [5], 104%. Also, in assay [6], the inhibition is 2.47%. Further, the RAM network inhibition in assay [7] is 2.05%.
Turning to `O=C(Nc1nccs1)c1ccc(S(=O)(=O)N2CCCCC2)cc1`, the values for the growth inhibition in assay [1] and in assay [2] were -9.01% and -1.44%, respectively. In addition, in assay [3], the viability increase is 0.89%. Moreover, the figures for the viability in assay [4] and in assay [5] were 94% and 90%, respectively. Further, in assay [6], the inhibition was 1.73%. Also, the RAM network inhibition in assay [7] is 5.88%.
With `CC(C)OC(=O)CSc1nnc(-c2ccc(Cl)cc2)n1N`, the growth inhibition in assay [1] was -3.53%; in assay [2] it was -8.84%. For the same compound, the viability increase in assay [3] is -0.58%. For the same compound, the figures for the viability in assay [4] and in assay [5] were 97.2% and 95.7%, respectively. In addition, the inhibition in assay [6] is 2.38%. In addition, the RAM network inhibition in assay [7] was 5.48%.
With `O=C(NCc1ccccc1)c1ccc2c(c1)OCCO2`, the growth inhibition in assay [1] was 3.26%; in assay [2], 5.53%. Further, in assay [3], the viability increase is -1.83%. Further, the viability in assay [4] and in assay [5] was 101% throughout. In addition, the inhibition in assay [6] is 1.48%. Moreover, the RAM network inhibition in assay [7] was 0.51%.
For the compound `Clc1ccc(OCc2nnc(-c3ccccc3Br)o2)c(Cl)c1`, the growth inhibition in assay [1] is -11.4%; in assay [2] it was -17%. Besides, the viability increase in assay [3] is -0.17%. The viability in assay [4] is 95.9%; in assay [5], 89.3%. Further, in assay [6], the inhibition was 6% (active). For the same compound, in assay [7], the RAM network inhibition was 14%.
Regarding `C=CCn1c(=N)c(C(=O)OCC)cc2c(=O)n3cc(C)ccc3nc21`, the growth inhibition in assay [1] was 1.62%; in assay [2], 0.61%. In addition, the viability increase in assay [3] is -1.79%. For the same compound, the viability was 87% in assay [4] and 87.4% in assay [5]. In addition, in assay [6], the inhibition was 1.7%. In addition, the RAM network inhibition in assay [7] is 3.98%.
For the compound `COC(=O)c1cc(OC)c(OC)cc1NC(=O)C1CCCO1` (stereo not drawn), the growth inhibition was -6.67% in assay [1] and 1.77% in assay [2]. In assay [3], the viability increase is -0.93%. The viability in assay [4] is 105%; in assay [5], 99.8%. The inhibition in assay [6] was 0.545%. For the same compound, in assay [7], the RAM network inhibition is 4.85%.
In the case of `O=C(c1ccco1)N1CCN=C1SCc1cccc(Cl)c1`, the growth inhibition was -1.8% in assay [1] and 14% in assay [2]. For the same compound, in assay [3], the viability increase is 1.56%. The viability is 87.3% in assay [4] and 91.9% in assay [5]. The inhibition in assay [6] was 0.89%. Also, the RAM network inhibition in assay [7] is 0.26%.
